Each block holds one molecule with its values, some of them ahead of it. Activity calls are given as the source filed them. No cut-off for these calls is given here.
How the values were obtained:
[1] = tested on: HT-29 (Homo sapiens); test: Inhibition of PHLPP in human HT29 cells assessed as increase of phosphorylation of Akt on Ser 473 at 100 to 250 uM after 24 hrs by immunoblotting relative to control
[2] = Inhibition of PHLPP in human […] cells assessed as increase of phosphorylation of FoxO1/3alpha on Thr 24/32 at 100 to 250 uM after 24 hrs by immunoblotting; type: cell-based
How it was run: (§1)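 HT29 colon cells kept in DMEM with 5% FBS were given compounds (100 or 250 μM, DMSO vehicle) for 24 h, then lysed on ice. […] Densitometry normalized to actin and expressed relative to control lanes; three experiments, mean ± SEM.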

[3] = Inhibition of PHLPP in human […] cells assessed as increase of phosphorylation of GSK3 alpha/beta on Ser21/9 at 100 to 250 uM after 24 hrs by immunoblotting; type: cell-based
How it was run: as §1

[4] = Inhibition of protein phosphatase 1 at 10 uM
How it was run: (§2)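 PP1, PP2B or PP2Cα phosphatase domain with 8 mM pNPP in each enzyme's optimal buffer. Compound added; activity taken from A405 and expressed relative to DMSO control. At least three experiments, mean ± SEM.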

[5] = biological target: Serine/threonine protein phosphatase PP2B-alpha catalytic subunit (Homo sapiens) (UniProt P16298); test: Inhibition of protein phosphatase 2B at 10 uM
How it was run: as §2

[6] = biological target: T1, Protein phosphatase 1A (Homo sapiens) (UniProt P35813); test: Inhibition of PP2Calpha at 10 uM
T1 sequence (whole entry): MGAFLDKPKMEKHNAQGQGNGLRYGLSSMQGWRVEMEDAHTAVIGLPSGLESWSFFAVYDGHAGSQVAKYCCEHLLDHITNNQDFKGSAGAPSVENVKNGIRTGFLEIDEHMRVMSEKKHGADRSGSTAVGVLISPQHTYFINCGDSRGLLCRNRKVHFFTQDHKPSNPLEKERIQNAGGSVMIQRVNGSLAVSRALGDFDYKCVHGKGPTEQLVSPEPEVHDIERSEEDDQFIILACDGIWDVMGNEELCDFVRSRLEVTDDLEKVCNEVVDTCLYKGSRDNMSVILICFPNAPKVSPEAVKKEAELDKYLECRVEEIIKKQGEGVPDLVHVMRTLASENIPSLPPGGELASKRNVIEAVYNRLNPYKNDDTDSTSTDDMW
How it was run: as §2

[7] = Inhibition of protein phosphatase 1 at 100 uM
How it was run: as §2

[8] = biological target: T1, Protein phosphatase 1A (Homo sapiens); test: Inhibition of PP2Calpha at 100 uM
How it was run: as §2

[9] = tested on: COS-7; test: Inhibition of PHLPP expressed in 24 hrs serum starved Cos7 cells assessed as half maximal increase of phosphorylation of Akt substrate after 30 mins by immunoblotting; type: cell-based; conditions: in the assay text read “after 35 mins” for “after 30 mins”
How it was run: (§3)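 COS 7 cells serum-starved 24 h in serum-free DMEM, then exposed 35 min at 37 °C to inhibitor over 4−400 or 3−300 μM; DMSO control. Lysates were immunoblotted for pSer473, pThr308, phospho-Akt-substrate motif, and actin. Densitometry normalized to actin and to DMSO (set to 1), fit to eq 2; four separate experiments, mean ± SEM.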

[10] = tested on: COS-7; test: Inhibition of PHLPP expressed in 24 hrs serum starved Cos7 cells assessed as half maximal increase of phosphorylation on Thr308 after 30 mins by immunoblotting; type: cell-based; conditions: in the assay text read “after 35 mins” for “after 30 mins”
How it was run: as §3

[11] = Inhibition of PHLPP expressed in 24 hrs serum starved Cos7 cells assessed as increase of Akt phosphorylation after 30 mins by immunoblotting; conditions: COS-7
[12] = biological target: T2, PH domain leucine-rich repeat-containing protein phosphatase 2 (Homo sapiens) (UniProt Q6ZVD8); conditions: 10 uM
T2 sequence (whole entry): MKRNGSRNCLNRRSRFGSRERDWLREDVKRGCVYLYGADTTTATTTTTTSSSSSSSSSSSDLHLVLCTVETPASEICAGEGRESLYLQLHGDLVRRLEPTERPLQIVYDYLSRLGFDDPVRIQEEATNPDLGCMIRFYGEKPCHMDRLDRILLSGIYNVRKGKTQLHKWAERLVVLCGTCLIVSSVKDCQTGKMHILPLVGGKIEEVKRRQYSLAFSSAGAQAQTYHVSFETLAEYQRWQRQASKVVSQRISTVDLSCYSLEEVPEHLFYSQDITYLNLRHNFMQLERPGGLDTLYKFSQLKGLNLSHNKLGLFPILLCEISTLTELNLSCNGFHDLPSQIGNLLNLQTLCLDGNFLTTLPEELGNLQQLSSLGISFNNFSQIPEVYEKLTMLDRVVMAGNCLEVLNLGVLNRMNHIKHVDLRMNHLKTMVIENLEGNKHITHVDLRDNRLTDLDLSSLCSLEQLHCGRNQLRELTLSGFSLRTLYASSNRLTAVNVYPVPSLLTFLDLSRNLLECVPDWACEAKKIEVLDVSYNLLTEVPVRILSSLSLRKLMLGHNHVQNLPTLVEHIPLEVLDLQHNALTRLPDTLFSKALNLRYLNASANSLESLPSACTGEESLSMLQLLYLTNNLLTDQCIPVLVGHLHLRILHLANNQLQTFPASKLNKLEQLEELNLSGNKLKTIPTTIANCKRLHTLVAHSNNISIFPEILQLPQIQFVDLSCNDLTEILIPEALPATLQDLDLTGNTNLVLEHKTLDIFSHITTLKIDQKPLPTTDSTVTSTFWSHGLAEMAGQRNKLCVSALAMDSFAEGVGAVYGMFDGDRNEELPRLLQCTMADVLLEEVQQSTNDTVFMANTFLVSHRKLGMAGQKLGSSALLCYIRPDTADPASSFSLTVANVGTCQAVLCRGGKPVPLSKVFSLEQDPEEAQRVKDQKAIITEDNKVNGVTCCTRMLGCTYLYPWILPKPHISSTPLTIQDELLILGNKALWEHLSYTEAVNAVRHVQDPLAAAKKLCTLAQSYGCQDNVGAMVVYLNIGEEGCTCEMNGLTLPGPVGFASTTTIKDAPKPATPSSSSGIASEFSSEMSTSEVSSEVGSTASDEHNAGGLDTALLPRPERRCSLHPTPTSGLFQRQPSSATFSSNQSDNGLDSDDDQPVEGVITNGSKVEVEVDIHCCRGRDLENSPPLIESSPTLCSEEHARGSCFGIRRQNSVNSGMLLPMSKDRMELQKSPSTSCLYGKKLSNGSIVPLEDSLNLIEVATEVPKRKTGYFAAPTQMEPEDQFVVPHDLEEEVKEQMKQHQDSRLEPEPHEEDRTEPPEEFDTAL

[13] = tested on: COS-7; test: Induction of apoptosis assessed as basal level of apoptotic cells in african green monkey COS7 cells at 50 uM after 24 hrs by trypan blue exclusion assay
[14] = tested on: HT-29; test: Cytotoxicity against human HT-29 cells at 100 uM after 24 hrs; type: cell-based; conditions: ht-29, 24 h
[15] = tested on: HT20; test: Inhibition of PHLPP in human […] cells assessed as increase of phosphorylation of FoxO1/3alpha on Thr 24/32 at 100 uM after 24 hrs by immunoblotting; type: cell-based
How it was run: as §1

[16] = tested on: HT20; test: Inhibition of PHLPP in human […] cells assessed as increase of phosphorylation of GSK3 alpha/beta on Ser21/9 at 100 uM after 24 hrs by immunoblotting; type: cell-based
How it was run: as §1

[17] = tested on: HT20; test: Inhibition of PHLPP in human […] cells assessed as increase of phosphorylation of Akt on Ser 473 at 100 uM after 24 hrs by immunoblotting; type: cell-based
How it was run: as §1

[18] = biological target: T3, PH domain leucine-rich repeat-containing protein phosphatase 2 (Homo sapiens, UniProt Q6ZVD8); test: Inhibition of PHLPP2 phosphatase domain expressed in Escherichia coli
T3 sequence (Q6ZVD8 whole entry): T2 sequence (whole entry)
How it was run: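 A405 was followed over time, slope taken, no-enzyme background subtracted. Inhibitor at seven concentrations versus DMSO (100%); fit to eq 1, IC50 = −C0 ln(1/2).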

[19] = tested on: HT20; test: Inhibition of PHLPP in human […] cells assessed as increase of phosphorylation of Akt on Ser 473 at 100 to 250 uM after 24 hrs by immunoblotting relative to control; type: cell-based
How it was run: as §1

SMILES: O=S(=O)(O)c1ccc(-c2nnc(-c3ccccn3)nc2-c2ccc(S(=O)(=O)O)o2)o1
- inhibition [1]: Active

SMILES: Nc1cc(S(=O)(=O)O)cc2cc(S(=O)(=O)O)c(/N=N/c3ccc(S(=O)(=O)c4ccc(/N=N/c5c(O)ccc6cccc(S(=O)(=O)O)c56)cc4)cc3)c(O)c12
- inhibition [1]: Active

SMILES: COc1cc(/N=N/c2ccc(S(=O)(=O)O)cc2)ccc1/N=N/c1ccc(O)c(C(=O)O)c1
- inhibition [1]: Active

SMILES: Nc1nc(SCc2ccccc2)c2ncn(Cc3ccccc3)c2n1
- inhibition [1]: Active

SMILES: Nc1c(S(=O)(=O)O)cc(Nc2cccc(S(N)(=O)=O)c2)c2c1C(=O)c1ccccc1C2=O
- inhibition [2]: Active
- inhibition [3]: Active
- inhibition [4]: inactive
- inhibition [5]: inactive
- inhibition [6]: inactive
- inhibition [7]: 50%
- inhibition [8]: 50%
- Activity [9]: 36.4 µM
- Activity [10]: 132 µM
- IC50 [11]: 30 µM
- inhibition [12]: 80%
- basal apoptotic cells [13]: 12%
- inhibition [1]: Active

SMILES: CS(=O)(=O)c1cc2ccc(Nc3ccccc3)cc2c(O)c1/N=N/c1ccc(-c2ccc(/N=N/c3ccc(O)c(C(=O)O)c3)cc2)cc1
- inhibition [1]: Active

SMILES: CC(=O)Nc1ccc(Nc2cc(S(=O)(=O)O)c(N)c3c2C(=O)c2ccccc2C3=O)cc1
- inhibition [1]: Active

SMILES: NS(=O)(=O)c1ccc(/N=N/c2ccc(O)c(C(=O)O)c2)cc1
- inhibition [1]: Active

SMILES: CN(C)CCOC(=O)c1ccc(N)cc1
- inhibition [1]: Active

SMILES: Nc1cc(N)c(/N=N/c2ccc(S(=O)(=O)O)cc2)cc1/N=N/c1ccc(-c2ccc(/N=N/c3ccc(O)c(C(=O)O)c3)cc2)cc1
- inhibition [1]: Active

SMILES: Cc1cc(-c2ccc(/N=N/c3c(S(=O)(=O)O)cc4cc(S(=O)(=O)O)cc(N)c4c3O)c(C)c2)ccc1/N=N/c1cc(S(=O)(=O)O)c2ccccc2c1O
- inhibition [1]: Active

SMILES: COc1cc(NCCC2CCCCN2)c2ncccc2c1 (centres undefined)
- inhibition [2]: Active
- inhibition [3]: Active
- Activity [14]: Toxic
- inhibition [1]: Active

SMILES: O=C(O)c1c(O)c(/N=N/c2ccc(S(=O)(=O)Nc3nccs3)cc2)cc2ccccc12
- inhibition [1]: Active

SMILES: O=C1c2ccccc2-c2cc([N+](=O)[O-])c([N+](=O)[O-])cc21
- inhibition [1]: Active

SMILES: CS(=O)(=O)c1ccc2c(/N=N/c3ccc(-c4ccc(/N=N/c5ccc(N)c6cc(S(=O)(=O)O)ccc56)cc4)cc3)ccc(N)c2c1
- inhibition [1]: Active

SMILES: S=C(Nc1ccc2cn[nH]c2c1)Nc1ccc2cn[nH]c2c1
- inhibition [1]: Active

SMILES: COc1ccc(NCc2c(O)ccc3ccccc23)cc1
- inhibition [15]: Active
- inhibition [16]: Active
- inhibition [17]: inactive

SMILES: Cc1ccc(/N=N/c2c(N)c(C)cc(/N=N/c3ccc(/N=N/c4ccc(O)c(C(=O)O)c4)cc3)c2N)c(S(=O)(=O)O)c1
- inhibition [1]: Active

SMILES: O=C(O)c1cc(/N=N/c2ccc(S(=O)(=O)Nc3nccs3)cc2)ccc1O
- inhibition [1]: Active

- IC50 [18]: 10 µM
SMILES: O=C(O)C1CCCCC1c1c2ccc(=O)c(O)c-2oc2c(O)c(O)ccc12 (centres undefined)
- inhibition [1]: Active

SMILES: COc1cc(-c2ccc(/N=N/c3c(S(=O)(=O)O)cc4cc(N)ccc4c3O)c(OC)c2)ccc1/N=N/c1cc(S(=O)(=O)O)c2ccccc2c1O
- inhibition [1]: Active

SMILES: C[C@]12CC[C@H]3[C@@H](CCC4=CC(=O)CC[C@@]43C)[C@@H]1CC[C@@H]2C(=O)COS(=O)(=O)c1ccc(Br)cc1
- inhibition [19]: Active

SMILES: Nc1c(/N=N/c2ccc(-c3ccc(/N=N/c4cc(S(=O)(=O)O)c5ccccc5c4N)cc3)cc2)cc(S(=O)(=O)O)c2ccccc12
- inhibition [1]: Active

SMILES: NS(=O)(=O)c1ccc(/N=N/c2ncccc2O)cc1
- inhibition [1]: Active

SMILES: Cc1cc(/N=N/c2ccc(/N=N/c3ccc(S(=O)(=O)O)cc3)cc2)cc(C(=O)O)c1O
- inhibition [1]: Active

SMILES: COc1ccc2nc3cc(Cl)ccc3c(Nc3ccc(C(=O)O)cc3)c2c1
- inhibition [2]: Active
- inhibition [3]: Active
- inhibition [1]: Active

SMILES: CN(C)c1ccc(C(c2ccc(N(C)C)cc2)c2ccc([N+](=O)[O-])cc2)cc1
- inhibition [1]: Active

SMILES: COc1ccc2nc3cc(Cl)ccc3c(Nc3ccc(C(=O)O)c(O)c3)c2c1
- inhibition [1]: Active

SMILES: Cc1cc(/N=N/c2ccc(/N=N/c3ccc(O)c(C(=O)O)c3)cc2)c(N)cc1N
- inhibition [2]: Active
- inhibition [3]: Active
- IC50 [18]: 3.75 µM
- inhibition [1]: Active

SMILES: CS(=O)(=O)c1cc2cc(Nc3ccccc3)ccc2c(O)c1/N=N/c1ccc(-c2ccc(/N=N/c3ccc(O)c(C(=O)O)c3)cc2)cc1
- inhibition [1]: Active

SMILES: O=C(O)c1c(O)c(/N=N/c2ccc(S(=O)(=O)Nc3ccccn3)cc2)cc2ccccc12
- inhibition [1]: Active
